Legend:
[1] = system: Rattus norvegicus; experiment: Tested for in vivo Antihypertensive activity in DOCA rat by giving subcutaneous dose of 30 mg/kg; format: functional
Summary of the method: (§1)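 Male Sprague-Dawley rats (100–150 g) had DOCA-Na hypertension induced and were used 17–21 days later if mean BP was >150 mmHg. Rats were not fasted. Mean BP was recorded after 90-min equilibration. Dosing was sc in TRIS buffer (2 mL/kg) or po in 0.4% aqueous methylcellulose (4 mL/kg). The maximum BP fall over 4 h versus vehicle controls was taken, averaged over four or more animals.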

[2] = system: Rattus norvegicus; experiment: In vivo potentiation of ANF Induced Hypotension in rat was determined by giving subcutaneous dose of 10 mg/kg; format: functional
Summary of the method: (§2)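 Conscious male SHR (270–300 g) had caudal artery and jugular vein cannulae placed under ether. After at least 90 min of stabilization, ANF 103-125 or 99-126 was given as an iv bolus at a submaximal dose. 60–90 min later, drug or vehicle (0.2% aqueous methylcellulose with 20% Tris-HCl) was given sc. ANF was repeated 15 min after dosing, and the response was compared with vehicle controls. Values are means of four or more animals.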

[3] = system: Rattus norvegicus; experiment: Ttested for in vivo Antihypertensive activity in DOCA rat by giving subcutaneous dose of 0.1 mg/kg; format: functional; summary of the method: as §1
[4] = system: Rattus norvegicus; experiment: Tested for in vivo Antihypertensive activity in DOCA rat by giving peroral dose of 10 mg/kg; format: functional; conditions: route oral; summary of the method: as §1
[5] = system: Rattus norvegicus; experiment: Tested for in vivo Antihypertensive activity in DOCA rat by giving subcutaneous dose of 1 mg/kg; format: functional; summary of the method: as §1
[6] = system: Rattus norvegicus; experiment: In vivo potentiation of ANF induced hypotension in rat, following subcutaneous dose of 30 mg/kg; format: functional; summary of the method: as §2
[7] = target: T1, Angiotensin-converting enzyme (Oryctolagus cuniculus, UniProt P12822); experiment: Tested in vitro for its inhibitory activity against angiotensin converting enzyme
T1 sequence (P12822 whole entry): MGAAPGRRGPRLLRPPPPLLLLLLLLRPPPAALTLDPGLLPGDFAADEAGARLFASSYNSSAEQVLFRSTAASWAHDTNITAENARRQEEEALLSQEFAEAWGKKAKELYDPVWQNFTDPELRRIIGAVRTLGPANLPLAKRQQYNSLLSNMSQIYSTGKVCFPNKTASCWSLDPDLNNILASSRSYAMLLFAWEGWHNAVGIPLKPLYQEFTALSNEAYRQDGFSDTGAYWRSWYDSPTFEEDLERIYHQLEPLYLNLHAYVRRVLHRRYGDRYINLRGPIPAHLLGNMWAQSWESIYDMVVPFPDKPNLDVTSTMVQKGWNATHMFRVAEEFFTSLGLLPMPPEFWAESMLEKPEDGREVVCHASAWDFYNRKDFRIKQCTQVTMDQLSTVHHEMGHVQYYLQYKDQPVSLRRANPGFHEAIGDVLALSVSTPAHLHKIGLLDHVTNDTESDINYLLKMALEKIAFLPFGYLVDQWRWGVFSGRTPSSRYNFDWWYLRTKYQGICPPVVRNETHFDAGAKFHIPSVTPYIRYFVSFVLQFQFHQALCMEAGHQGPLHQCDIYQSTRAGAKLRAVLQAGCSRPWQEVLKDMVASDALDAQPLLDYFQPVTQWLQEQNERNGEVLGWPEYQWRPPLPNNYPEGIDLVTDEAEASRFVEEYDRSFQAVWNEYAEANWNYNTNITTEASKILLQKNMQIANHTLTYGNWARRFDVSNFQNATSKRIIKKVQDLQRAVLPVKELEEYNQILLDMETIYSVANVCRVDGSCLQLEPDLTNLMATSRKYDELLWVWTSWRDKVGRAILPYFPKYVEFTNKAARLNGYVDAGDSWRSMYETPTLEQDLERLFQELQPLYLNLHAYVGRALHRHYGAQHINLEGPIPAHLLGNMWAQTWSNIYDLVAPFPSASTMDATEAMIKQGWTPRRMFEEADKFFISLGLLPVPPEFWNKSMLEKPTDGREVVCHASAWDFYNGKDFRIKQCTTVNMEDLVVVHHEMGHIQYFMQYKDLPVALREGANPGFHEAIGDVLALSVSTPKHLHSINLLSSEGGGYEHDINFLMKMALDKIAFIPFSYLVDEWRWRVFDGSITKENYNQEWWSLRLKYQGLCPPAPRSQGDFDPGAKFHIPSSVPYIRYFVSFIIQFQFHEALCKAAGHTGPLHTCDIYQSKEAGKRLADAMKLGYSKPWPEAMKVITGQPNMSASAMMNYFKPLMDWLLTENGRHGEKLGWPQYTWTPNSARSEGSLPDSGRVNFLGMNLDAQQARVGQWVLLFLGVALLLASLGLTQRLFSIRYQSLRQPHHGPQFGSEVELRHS

[8] = target: T2, Neprilysin (Oryctolagus cuniculus, UniProt P08049); experiment: In vitro inhibitory activity against neutral endopeptidase (NEP)
T2 sequence (P08049 whole entry): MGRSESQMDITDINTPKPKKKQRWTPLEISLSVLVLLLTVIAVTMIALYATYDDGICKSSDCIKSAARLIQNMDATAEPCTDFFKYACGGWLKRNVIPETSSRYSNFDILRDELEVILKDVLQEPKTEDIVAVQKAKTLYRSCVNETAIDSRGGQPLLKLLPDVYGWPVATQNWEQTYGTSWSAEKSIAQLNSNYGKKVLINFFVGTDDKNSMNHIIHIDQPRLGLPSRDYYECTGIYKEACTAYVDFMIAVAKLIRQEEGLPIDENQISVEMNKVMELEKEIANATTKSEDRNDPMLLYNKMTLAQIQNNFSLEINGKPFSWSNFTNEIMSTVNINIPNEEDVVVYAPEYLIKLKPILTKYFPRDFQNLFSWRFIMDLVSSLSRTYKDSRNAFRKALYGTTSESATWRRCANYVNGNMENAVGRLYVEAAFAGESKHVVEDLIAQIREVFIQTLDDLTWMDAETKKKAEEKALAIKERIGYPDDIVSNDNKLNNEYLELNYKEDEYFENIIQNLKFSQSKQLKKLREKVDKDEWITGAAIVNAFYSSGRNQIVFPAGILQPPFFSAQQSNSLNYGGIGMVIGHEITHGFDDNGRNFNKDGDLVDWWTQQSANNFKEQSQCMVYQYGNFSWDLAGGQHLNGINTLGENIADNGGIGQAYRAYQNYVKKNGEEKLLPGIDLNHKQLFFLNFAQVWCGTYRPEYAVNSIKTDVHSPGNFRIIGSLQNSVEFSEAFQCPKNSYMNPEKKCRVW
Summary of the method: (§3)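 Purified rabbit kidney NEP (EC 24.11) was the enzyme source, with [³H]Leu-enkephalin as the substrate.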

[9] = system: Rattus norvegicus; experiment: In vivo potentiation of ANF Induced Hypotension in rat was determined by giving peroral dose of 10 mg/kg; format: functional; conditions: route oral
[10] = system: Rattus norvegicus; experiment: In vivo potentiation of ANF Induced Hypotension in rat was determined by giving peroral dose of 3 mg/kg; format: functional; conditions: route oral
[11] = system: Rattus norvegicus; experiment: Tested for in vivo Antihypertensive activity in DOCA rat by giving peroral dose of 1 mg/kg; format: functional; conditions: route oral; summary of the method: as §1
[12] = system: Rattus norvegicus; experiment: Tested for in vivo Antihypertensive activity in DOCA rat by giving peroral dose of 3 mg/Kg; format: functional; summary of the method: as §1
[13] = system: Rattus norvegicus; experiment: Tested for in vivo Antihypertensive activity in DOCA rat by giving subcutaneous dose of 10 mg/kg; format: functional; summary of the method: as §1
[14] = system: Rattus norvegicus; experiment: Tested for in vivo Antihypertensive activity in DOCA rat by giving peroral dose of 30 mg/kg; format: functional; conditions: route oral; summary of the method: as §1
[15] = system: Rattus norvegicus; experiment: Tested for in vivo Antihypertensive activity in DOCA rat by giving subcutaneous dose of 3 mg/kg; format: functional; summary of the method: as §1
[16] = system: Rattus norvegicus; experiment: Tested for in vivo Antihypertensive activity in DOCA rat by giving peroral dose of 3 mg/kg; format: functional; conditions: route oral
Summary of the method: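 Male Sprague-Dawley rats (100–150 g at preparation) made DOCA-Na hypertensive, used 17–21 days after induction if mean BP >150 mmHg, nonfasted. Drug given orally as solution or suspension in 0.4% aqueous methylcellulose (4 mL/kg). Mean BP recorded after 90-min equilibration. Value is maximum BP fall over 4 h versus vehicle-treated controls, averaged over four or more animals.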

[17] = system: Rattus norvegicus; experiment: In vivo potentiation of ANF Induced Hypotension in rat was determined by giving subcutaneous dose of 90 mg/kg ANF; format: functional
[18] = system: Rattus norvegicus; experiment: Tested for in vivo Antihypertensive activity in DOCA rat by giving peroral dose of 1 mg/Kg; format: functional; summary of the method: as §1
[19] = target: T2, Neprilysin; experiment: Ttested for its inhibitory activity against neutral endopeptidase (NEP); summary of the method: as §3

| SMILES | Delta blood pressure [1] [mmHg] | Delta blood pressure [6] [mmHg] | IC50 [7] [nM] | IC50 [8] [nM] | also measured |
| --- | --- | --- | --- | --- | --- |
| CC(=O)SC[C@@H](Cc1ccccc1)C(=O)N[C@H](CSCc1ccc(C)cc1)C(=O)O | 48 |  |  |  | Delta blood pressure [2]: 42 mmHg |
| CCSC[C@@H](NC(=O)[C@@H](CS)Cc1ccccc1)C(=O)O |  | 19 | 28 | 2.4 | Delta blood pressure [3]: 21 mmHg; Delta blood pressure [4]: 61 mmHg; Delta blood pressure [5]: 22 mmHg |
| CSCC[C@@H](NC(=O)[C@H](CSC(=O)c1ccccc1)Cc1ccccc1)C(N)=O | 0 |  |  |  | Delta blood pressure [9]: 52 mmHg; Delta blood pressure [10]: 19 mmHg |
| CCOC(=O)[C@@H](CCSC)NC(=O)[C@@H](CSC(C)=O)Cc1ccccc1C |  | 36 | 250 | > 300 | Delta blood pressure [4]: 70 mmHg; Delta blood pressure [11]: 27 mmHg; Delta blood pressure [12]: 48 mmHg |
| CSCC[C@@H](NC(=O)[C@@H](CSC(C)=O)Cc1ccccc1)C(N)=O |  | 23 |  |  | Delta blood pressure [12]: 39 mmHg |
| C[C@H](CS)C(=O)N[C@H](CSCc1ccccc1)C(=O)O | 0 | 19 | 58 | 46 |  |
| O=C(N[C@H](CSCc1ccccc1)C(=O)O)[C@@H](CS)Cc1ccccc1 | 30 |  | 24 | 9 | Delta blood pressure ([6]; 30 mg/kg): 35 mmHg; Delta blood pressure [13]: 17 mmHg |
| Cc1ccc(CSC[C@@H](NC(=O)[C@H](CS)Cc2ccccc2)C(=O)O)cc1 | 33 | 48 | 1200 | 20 | Delta blood pressure [14]: 28 mmHg |
| Cc1ccc(CSC[C@@H](NC(=O)[C@H](CS)Cc2ccccc2)C(N)=O)cc1 |  | 17 |  | > 300 | Delta blood pressure [4]: 46 mmHg; Delta blood pressure [15]: 17 mmHg |
| CSCC[C@@H](NC(=O)C(CS)Cc1ccccc1)C(=O)O (stereo partly specified) | 42 | 25 | 120 | 4 | Delta blood pressure [14]: 18 mmHg |
| CSCC[C@@H](NC(=O)[C@H](CS)CCc1ccccc1)C(=O)O |  |  | > 1000 | > 300 | Delta blood pressure [16]: 6 mmHg |
| Cc1ccc(CSC[C@@H](NC(=O)[C@@H](CS)Cc2ccccc2)C(=O)O)cc1 | 17 | 48 | 19 | 11 |  |
| CC(=O)SC[C@H](Cc1ccccc1)C(=O)N[C@H](CSCc1ccc(C)cc1)C(=O)O |  |  |  |  | Delta blood pressure [9]: 20 mmHg |
| CSCC[C@@H](NC(=O)C(CSC(C)=O)Cc1ccccc1)C(=O)N1CCCCC1 (stereo partly specified) |  | 38 |  |  | Delta blood pressure [15]: 3 mmHg; Delta blood pressure [13]: 32 mmHg |
| O=C(N[C@H](CSCc1ccccc1)C(=O)O)[C@H](CS)Cc1ccccc1 | 55 |  | > 1000 | 32 | Delta blood pressure [17]: 45 mmHg; Delta blood pressure [13]: 21 mmHg |
| CSCC[C@@H](NC(=O)[C@@H](CS)Cc1ccccc1C)C(=O)O |  |  | 100 | 7 | Delta blood pressure [15]: 43 mmHg; Delta blood pressure [18]: 24 mmHg |
| CC(=O)SC[C@H](Cc1ccccc1)C(=O)N[C@H](CSCc1ccc(C)cc1)C(N)=O |  |  |  |  | Delta blood pressure [4]: 0 mmHg; Delta blood pressure [2]: 0 mmHg |
| Cc1ccc(CSC[C@@H](NC(=O)[C@@H](CS)Cc2ccccc2)C(=O)O)cc1C |  | 23 |  |  | IC50 [19]: 370 nM |
| Cc1ccc(CSC[C@@H](NC(=O)[C@@H](CS)Cc2cccc3ccccc23)C(=O)O)cc1 |  | 0 | > 1000 | 2 | Delta blood pressure [14]: 33 mmHg; Delta blood pressure [4]: 8 mmHg; Delta blood pressure [5]: 47 mmHg; Delta blood pressure [15]: 26 mmHg |
| COc1ccc(CSC[C@@H](NC(=O)[C@H](CS)Cc2ccccc2)C(=O)O)cc1 |  | 23 |  |  | Delta blood pressure [14]: 0 mmHg; IC50 [19]: 17 nM |
